# Results as given in article PMC12709667 (Journal of Clinical Pharmacology, 2025).
# How the values were obtained:
# [1] = target: T1, CYP1A2 (Homo sapiens, UniProt P05177); format: in vitro ADME
# T1 sequence (P05177 1-516): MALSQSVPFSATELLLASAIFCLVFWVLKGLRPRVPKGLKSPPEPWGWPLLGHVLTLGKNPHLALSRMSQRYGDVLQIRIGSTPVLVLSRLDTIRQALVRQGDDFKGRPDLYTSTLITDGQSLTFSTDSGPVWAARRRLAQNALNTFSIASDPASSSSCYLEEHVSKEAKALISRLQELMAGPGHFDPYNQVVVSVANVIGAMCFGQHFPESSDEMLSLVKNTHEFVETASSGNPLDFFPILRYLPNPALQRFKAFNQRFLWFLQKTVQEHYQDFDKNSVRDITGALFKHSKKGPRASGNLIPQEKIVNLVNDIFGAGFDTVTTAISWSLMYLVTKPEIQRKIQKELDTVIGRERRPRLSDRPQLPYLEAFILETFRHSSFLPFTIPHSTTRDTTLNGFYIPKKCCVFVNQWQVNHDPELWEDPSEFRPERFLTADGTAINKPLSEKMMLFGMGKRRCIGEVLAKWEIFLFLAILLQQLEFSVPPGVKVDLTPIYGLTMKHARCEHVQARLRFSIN
# [2] = Quantitative whole-body autoradiography tissue distribution in mice; format: in vivo, mouse; conditions: for association of radioactivity with melanin: pigmented mice
# Summary of the method: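 Quantitative whole-body autoradiography after dosing with [14C]-labelled test compound, in non-pigmented (albino) and partially pigmented C57 mice. Frozen carcasses were sectioned and imaged at timepoints from 1 h to 168 h postdose to measure tissue radioactivity. Melanin-containing tissues (skin, uveal tract) were included.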
# [3] = target: CYP2C9 (Homo sapiens, UniProt P11712); assay: DDI perpetrator study: tolbutamide probe; format: in vivo; conditions: miricorilant 400 mg once daily as perpetrator
# Sequence of CYP2C9 (P11712 whole entry): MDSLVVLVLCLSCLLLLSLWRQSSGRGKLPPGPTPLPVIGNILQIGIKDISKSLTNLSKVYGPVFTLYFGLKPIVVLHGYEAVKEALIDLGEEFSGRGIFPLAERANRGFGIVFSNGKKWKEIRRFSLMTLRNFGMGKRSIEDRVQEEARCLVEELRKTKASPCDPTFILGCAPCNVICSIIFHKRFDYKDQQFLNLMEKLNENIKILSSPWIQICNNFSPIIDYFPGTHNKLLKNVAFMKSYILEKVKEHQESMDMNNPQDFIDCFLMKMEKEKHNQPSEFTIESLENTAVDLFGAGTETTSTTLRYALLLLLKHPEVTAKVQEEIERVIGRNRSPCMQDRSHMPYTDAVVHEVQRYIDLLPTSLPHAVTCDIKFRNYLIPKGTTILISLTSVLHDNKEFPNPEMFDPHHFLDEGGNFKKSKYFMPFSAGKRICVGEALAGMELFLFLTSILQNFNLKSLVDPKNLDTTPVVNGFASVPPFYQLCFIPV
# [4] = target: CYP2C19 (Homo sapiens, UniProt P33261); assay: DDI victim study with fluvoxamine; format: in vivo; conditions: with strong CYP2C19 inhibitor fluvoxamine
# Sequence of CYP2C19 (P33261 whole entry): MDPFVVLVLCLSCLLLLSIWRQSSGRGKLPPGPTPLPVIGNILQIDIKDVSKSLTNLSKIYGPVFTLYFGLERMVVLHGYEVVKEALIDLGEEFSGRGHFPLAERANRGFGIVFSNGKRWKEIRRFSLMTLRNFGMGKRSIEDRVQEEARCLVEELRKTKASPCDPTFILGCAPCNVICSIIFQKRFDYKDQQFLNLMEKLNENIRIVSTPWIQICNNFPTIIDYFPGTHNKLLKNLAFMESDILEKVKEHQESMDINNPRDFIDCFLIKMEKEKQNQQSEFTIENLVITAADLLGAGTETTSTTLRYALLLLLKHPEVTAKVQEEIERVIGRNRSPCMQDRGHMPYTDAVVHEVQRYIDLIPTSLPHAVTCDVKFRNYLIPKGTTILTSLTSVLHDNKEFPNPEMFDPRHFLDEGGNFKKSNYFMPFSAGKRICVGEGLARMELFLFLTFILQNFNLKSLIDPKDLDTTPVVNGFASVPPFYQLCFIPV
smiles,measurement,setting,value
O=c1[nH]c(=O)c(Cc2cccc(C(F)(F)F)c2)c([C@H]2CC[C@H](c3ccccc3)CC2)[nH]1 [miricorilant],inhibition of CYP1A2,[1],No inhibition
same,radioactivity in the lens of the eye,[2]; albino mice,not present at quantifiable levels
same,radioactivity in the brain and spinal cord,"[2]; albino mice, 4 and 8 h",low levels
same,time of peak tissue concentration of radioactivity,"[2]; albino mice, majority of tissues (pancreas, liver, gall bladder etc.)",4 h
same,radioactivity in the liver,[2]; mice,high concentrations
same,association of radioactivity with melanin,[2],no long‐term association
same,association of radioactivity with melanin,[2]; listed as [^14C]‐miricorilant,no affinity
same,clinical inhibition of CYP2C9,[3],does not inhibit
same,clinical sensitivity as substrate of CYP2C19,[4],moderately sensitive substrate
